Data taken from PubChem BioAssay.
Activity calls are given as the source filed them.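 Rule for the calls: active = duplicate-averaged activation above buffer control mean plus 5 SD of those controls; inactive = the rest.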

Assay: nonspecific flux increase, KCNQ1-free cells – parental CHO cells, counter-screen for KCNQ1 potentiator project (AID 493006);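 for activation: fluorescence ratio of max minus min over baseline after K+ and Tl+ depolarization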
Conditions: parental CHO-K1 cells, FluxOR thallium flux, at 10 µM; hits give high values
How it was run: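 Material: untransfected host CHO-K1 cells with FluxOR thallium dye. Timing: overnight 37 °C plating, 90 min RT dye, 20 min compound. Detection: kinetic FluxOR fluorescence, 10 s baseline, 110 s after stimulus. Read-out basis: max-minus-min fluorescence over baseline, percent of buffer-to-R-L3 span. Replicates: duplicate wells per compound, percent values averaged.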

| Structure (SMILES) | outcome | activation |
| --- | --- | --- |
| CCOC(=O)c1sc(NC(=S)NC(=O)c2ccc(OC)cc2)nc1C | inactive | – |
| S=c1nc(Cc2ccc(Cl)cc2)[nH]c2ccccc12 | – | 372% (active) |
| Cc1ccc(C(=O)Nc2nnn(C)n2)cc1 | inactive | – |
| O=C(COc1ccccc1)NC(=S)N1CCc2ccccc21 | inactive | – |
| Cc1ccc(-c2c(C(=O)O)c3ccccc3[nH]c2=O)cc1 | inactive | – |
| CCOC(=O)/C(C)=N/NC(=O)c1cccc([N+](=O)[O-])c1 | – | 170% (active) |
| CCOC(=O)NC(=S)Nc1ccc(C(C)(C)C)cc1Br | – | 213% (active) |
| COc1ccccc1CNC(=O)COC(=O)c1nccnc1N | inactive | – |
| COc1ccc(C)cc1-n1c(SCC(=O)Nc2cc(C)on2)nc2ccccc2c1=O | inactive | – |
| Cc1c(Cl)cccc1NC(=O)Cn1c(CCC(=O)O)ccc1-c1ccccc1 | inactive | – |
| N=c1ccn(CC(=O)c2ccc(-c3ccccc3)cc2)cc1 | inactive | – |
| CC(C)Cc1c2c([nH]c(=S)c1C#N)CCCC2 | inactive | – |
| Cc1[nH]n2c(=O)cc(C(C)(C)C)nc2c1-c1ccccc1 | – | 227% (active) |
| S=c1nc(COc2ccccc2)[nH]c2ccccc12 | – | 698% (active) |
| COC(=O)c1c(NC(=S)Nc2ccc(F)cc2[N+](=O)[O-])sc2c1CCCCC2 | – | 160% (active) |
| COc1ccc(NC(=O)C(=O)NNC(=O)c2cccs2)c(OC)c1 | – | 246% (active) |
| O=C1NC(=S)S/C1=C\c1ccc2ccccc2c1 | – | 234% (active) |
| Cc1ccc(S(=O)(=O)N2CCN(C(=O)CCC(=O)OCC(=O)Nc3cccc(C#N)c3)CC2)cc1 | inactive | – |
| CCNC(=S)Nc1scc(-c2ccccc2)c1C(=O)OCC | – | 254% (active) |
